Test results as given in article PMC3000613 (Biochemistry, 2010).

What was measured:
[1] = test system: MBP-sAnk1_29–155 / GST-Obsc6231–6260; type: binding, rat; details: for molar excess of peptide over sAnk1 needed to inhibit binding by 50%: binding of GST-Obsc6231–6260 construct to sAnk1, 1 µM MBP-sAnk1, SPR
Summary of the method: (§1)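 Each GST-obscurin fusion was expressed in BL21* pLysS cells (1 mM IPTG, 4 h), affinity-purified, and captured by anti-GST on a CM5 SPR chip. 1 µM MBP-sAnk1 was pre-mixed with synthetic 6316–6345 or 6231–6260 oligopeptide at varying relative molar amounts, then flowed over the chip. Inhibition constant = reciprocal of the peptide:sAnk1 concentration ratio blocking maximal binding by 50%.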

[2] = test system: MBP-sAnk1_29–155 / GST-Obsc6316–6345; design: species or system rat; details: binding to GST-Obsc6316–6345
Summary of the method: as §1

MBP-sAnk1_29–155 [3] = test: SPR direct binding of GST-obscurin constructs to MBP-sAnk1; design: species or system rat; details: GST fusion constructs vs MBP-sAnk1_29–155
Summary of the method: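 GST-obscurin constructs, expressed in BL21* pLysS cells (1 mM IPTG, 4 h) and affinity-purified, were captured by anti-GST on a CM5 chip. MBP-sAnk1 was applied over a wide concentration range. Signal from a GST-only chip and a buffer blank was subtracted. Kinetic rate constants and KD came from 1:1 binding model fits.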

MBP-sAnk1_29–155 [4] = test: SPR competition, oligopeptide inhibition of MBP-sAnk1 binding; design: species or system rat; details: binding of MBP-sAnk1_29–155 to either GST-Obsc6316–6345 or GST-Obsc6231–6260

| Substance | molar excess of peptide over sAnk1 needed to inhibit binding by 50% [1] | Ratio of inhibition constants, 6316–6345 to 6231–6260 oligopeptide ([1]; binding to GST-Obsc6231–6260) | Ratio of inhibition constants, 6316–6345 to 6231–6260 oligopeptide [2] | binding to sAnk1 by SPR (in words) (MBP-sAnk1_29–155 [3]) | relative inhibition of binding vs 6231–6260 oligopeptide (MBP-sAnk1_29–155 [4]) |
| --- | --- | --- | --- | --- | --- |
| Obsc6231–6260 oligopeptide: synthetic oligopeptide containing obscurin residues 6231–6260 | ~ 6 fold molar excess |  |  |  |  |
| Obsc6316–6345 oligopeptide: synthetic oligopeptide containing obscurin residues 6316–6345 (GAAWPGAGTGELLWDVHSHVVRETTQRTYT; UniProt Q5VST9 6316-6345, looked up, fragment) | ~ 2 fold molar excess | 3.29 | 3.00 | no significant difference in binding between Obsc6316–6436 and Obsc6316–6345 | ~ 3 fold |
